Data set [1] in a line: Drug level in human hepatocytes treated with 3, 5 -Dichloro-4-( (S)-2-(3 -(cyclopropylmethoxy)-4-(difluoromethoxy)phenyl)-2-(((S)-1-((3- (dimethylcarbamoyl)-phenyl)sulfonyl)pyrrolidine-2-carbonyl)oxy)ethyl)pyridine 1-Oxide at 10 uM after 60 mins by LC-MS/MS analysis. It is filed as ADME, cell-based, Hepatocyte. Particulars: 1 h. The procedure, abridged:
(§1)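 Pooled mixed-sex cryopreserved human hepatocytes (1 million cells/mL) in Leibovitz L-15 at 37 °C, compound at 10 μM in duplicate. Sampled at 0 and 60 min. Protein-free supernatant evaporated under nitrogen, reconstituted in mobile phase and analysed by LC−MS/MS. Cell-free medium incubation for 60 min as control.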

Data set [2] can be described thus: Inhibition of PDE4 in human PBMC assessed as reduction in LPS-induced TNFalpha release after 18 hrs by quantitative ELISA. In general terms: In an ELISA, binding on a coated surface is turned into a signal by an enzyme label.
Data set [3] is described as follows: Drug level in human hepatocytes treated with 3, 5-Dichloro-4-((S)-2-(3-(cyclopropylmethoxy)-4-(difluoromethoxy)phenyl)-2-((S)-3-(3-(dimethylcarbamoyl)-phenylsulfonyl)thiazolidine-2-carbonyloxy)ethyl)pyridine 1-Oxide at 10 uM after 60 mins by LC-MS/MS analysis. It is filed as ADME, cell-based, Hepatocyte. Conditions: 1 h. The procedure, abridged:
as §1

Data set [4] can be described thus: Inhibition of PDE4 in human U937 cell lysates assessed as residual cAMP after 2.5 mins by LANCE assay.
A short description of data set [5]: Metabolic stability in human plasma assessed as compound remaining at 1 uM measured after 60 mins in presence of NADPH by LC-MS/MS analysis. It is filed as ADME, cell-free. Conditions: read-out: Stability.
A short description of data set [6]: Protein binding in human plasma at 5 uM after 5 hrs by LC-MS/MS analysis. It is filed as ADME, cell-free. Particulars: read-out: PPB (converted).
A short description of data set [7]: Metabolic stability in human lung S9 fraction assessed as compound remaining at 1 uM measured after 60 mins in presence of NADPH by LC-MS/MS analysis. It is filed as ADME. Conditions: read-out: Stability.
The nature of data set [8]: Apparent permeability across apical to basolateral side in human Caco2 cells at 10 uM after 2 hrs by LC-MS/MS analysis. It is filed as ADME, cell-based. Particulars: Caco-2. Background: Passage across Caco-2 layers is used to estimate intestinal permeability.
Data set [9] can be described thus: Apparent permeability across basolateral to apical side in human Caco2 cells at 10 uM after 2 hrs by LC-MS/MS analysis. Conditions: Caco-2. It is filed as ADME, cell-based.
Data set [10] is described as follows: Intrinsic clearance in human liver microsomes at 1 uM measured after 60 mins in presence NADPH by LC-MS/MS analysis. Conditions: read-out: CLH. It is filed as ADME, microsome. The procedure, abridged: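 Compound at 1 μM with human liver microsomes (0.8 mg protein/mL) in Dulbecco's buffer pH 7.4, 1 mM NADPH, 37 °C, in duplicate. Sampled at 0, 5, 10, 20, 30 and 60 min, quenched with ice-cold acetonitrile, and unchanged compound measured by LC−MS/MS. No-NADPH controls; midazolam (1 μM) as phase I control.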
(In general: Microsomes from liver hold many membrane-bound enzymes, among them those of drug oxidation.)

Data set [11] is described as follows: Intrinsic clearance in human hepatocytes assessed per million cells at 1 uM measured after 90 mins by LC-MS/MS analysis. It is filed as ADME, cell-based, Hepatocyte. Particulars: read-out: CLH. In a few lines:
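Compound at 1 μM with hepatocytes (1 million cells/mL) in Leibovitz L-15 at 37 °C, in duplicate. Sampled at 0, 10, 20, 30, 60 and 90 min, quenched with ice-cold acetonitrile, centrifuged, and unchanged compound measured by LC−MS/MS. Included 7-ethoxycoumarin and 7-hydroxycoumarin activity controls and cell-free medium controls.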

Data set [12] relates to Rattus norvegicus. Put plainly: Anti-inflammatory activity in OVA-induced airway inflammation Brown Norway rat model assessed inhibition of eosinophils recruitment in bronchoalveolar lavage fluid administered intratracheally as powder formulation 2 hrs before aerosolized OVA challenge measured at 24 hrs post aerosolized OVA challenge. It is filed as functional. The procedure, abridged:
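Male Brown Norway rats sensitized i.p. with OVA (1 mg/rat) plus Al(OH)3 (100 mg/rat) in saline on 3 consecutive days. Challenged 2–3 weeks later with nose-only 1% OVA aerosol for 30 min. Lactose-blended dry powder (10 mg/kg total powder) insufflated intratracheally; dose taken from needle weight difference. BAL with 3 × 4 mL HBSS/EDTA/HEPES at 24 h; total and differential counts by automated counter. ED50 from fitted dose–response curve.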

This note sets out measurements from ChEMBL document CHEMBL4024768, “Discovery and Optimization of Thiazolidinyl and Pyrrolidinyl Derivatives as Inhaled PDE4 Inhibitors for Respiratory Diseases” (J Med Chem, 2017).

In general, IC50 refers to the concentration needed to halve the response being measured. A word on the Papp A→B: it is how fast a substance crosses the layer from the apical side. As usually defined, the Papp B→A is how fast a substance crosses the layer from the basolateral side. By ED50 is commonly meant the dose that gives a 50% effect, or the effect in half of the subjects. A lower ED50 goes with an effect at a small dose.

For `[O-][n+]1cc(Cl)c(C[C@H](O)c2ccc(OC(F)F)c(OCC3CC3)c2)c(Cl)c1`, the Drug metabolism entry in data set [1] and in data set [3] was “Metabolite_Detected” in each case. Further, in data set [2], the IC50 was determined as 480 nM.

With `CN(C)C(=O)c1cccc(S(=O)(=O)N2CCC[C@H]2C(=O)O)c1`, the Drug metabolism entry in data set [1] is given as “Metabolite_Detected”. Besides, in data set [2], the IC50 is over 1000 nM.

Turning to `CN(C)C(=O)c1cccc(S(=O)(=O)N2CCS[C@H]2C(=O)O[C@@H](Cc2c(Cl)c[n+]([O-])cc2Cl)c2ccc(OC(F)F)c(O)c2)c1` (relative stereo), the 50% inhibitory concentration (IC50) in data set [2] was 1.95 nM; in data set [4] it was 0.183 to 1.95 nM. The Drug metabolism entry in data set [3] is listed as “Metabolite_Detected”.

As for `CN(C)C(=O)c1cccc(S(=O)(=O)N2CCCC[C@H]2C(=O)O[C@@H](Cc2c(Cl)c[n+]([O-])cc2Cl)c2ccc(OC(F)F)c(OCC3CC3)c2)c1` (relative stereo), the remaining at 1 h, 1 µM was 104% in [5] and 72.5% in data set [7]. Also, the fraction unbound at 5 h, 5 µM in [6] was 0.0012. The IC50 is 0.012 nM in data set [2] and 0.056 nM in data set [4]. The Papp A→B at 2 h, 10 µM in data set [8] was found to be 21.7 ×10⁻⁶ cm/s. In data set [9], the Papp B→A at 2 h, 10 µM amounted to 73.4 ×10⁻⁶ cm/s. In data set [10], the microsomal CLint at 1 µM worked out at 363 µL/min/mg. Also, the hepatocyte CLint at 1 µM in data set [11] amounted to 64.6 µL/min/1e6 cells.

In the case of `COc1ccc(S(=O)(=O)N2CCS[C@H]2C(=O)O[C@@H](Cc2c(Cl)c[n+]([O-])cc2Cl)c2ccc(OC(F)F)c(OCC3CC3)c2)cc1C(=O)N(C)C` (relative stereo), the remaining at 1 h, 1 µM in [5] turned out to be 98.8%; in data set [7], 71.2%. In addition, the fraction unbound at 5 h, 5 µM in [6] was 0.0017. Besides, the IC50 came to 0.022 nM in [2] and 0.026 nM in [4]. In addition, the Papp A→B at 2 h, 10 µM in data set [8] turned out to be 0.23 ×10⁻⁶ cm/s. Besides, the apparent permeability from basolateral to apical (Papp B→A) at 2 h, 10 µM in [9] stood at 7.67 ×10⁻⁶ cm/s. In addition, the microsomal CLint at 1 µM in data set [10] was determined as 360 µL/min/mg. In addition, in [11], the hepatocyte CLint at 1 µM was 47.6 µL/min/1e6 cells.

On to `COc1ccc(S(=O)(=O)N2CCCC[C@H]2C(=O)O[C@@H](Cc2c(Cl)c[n+]([O-])cc2Cl)c2ccc(OC(F)F)c(OCC3CC3)c2)cc1C(=O)N(C)C` (relative stereo), for which the remaining at 1 h, 1 µM in data set [5] turned out to be 88.2%; in data set [7] it was 59.7%. For the same compound, the fraction unbound at 5 h, 5 µM in [6] was 0.0023. The IC50 came out at 0.015 nM in data set [2] and 0.031 nM in [4]. For the same compound, the Papp A→B at 2 h, 10 µM in data set [8] came to 13.2 ×10⁻⁶ cm/s. Moreover, the Papp B→A at 2 h, 10 µM in data set [9] turned out to be 68.4 ×10⁻⁶ cm/s. Further, in data set [10], the microsomal CLint at 1 µM came out at 244 µL/min/mg. Also, the hepatocyte CLint at 1 µM in data set [11] was 33.2 µL/min/1e6 cells.

Regarding `CNC(=O)c1cc(S(=O)(=O)N2CCS[C@H]2C(=O)O[C@@H](Cc2c(Cl)c[n+]([O-])cc2Cl)c2ccc(OC(F)F)c(OCC3CC3)c2)cn1C` (relative stereo), the remaining at 1 h, 1 µM worked out at 100% in data set [5] and 63.5% in data set [7]. Further, the fraction unbound at 5 h, 5 µM in [6] is 0.0016. The IC50 in data set [2] stood at 0.03 nM; in data set [4], 0.025 nM. Also, the Papp A→B at 2 h, 10 µM in data set [8] is 1.26 ×10⁻⁶ cm/s. Also, the Papp B→A at 2 h, 10 µM in [9] came out at 18.3 ×10⁻⁶ cm/s. In addition, the microsomal CLint at 1 µM in [10] is 202 µL/min/mg. Besides, the hepatocyte CLint at 1 µM in data set [11] worked out at 47.6 µL/min/1e6 cells.

As for `CCCC1O[C@@H]2C[C@H]3[C@@H]4CCC5=CC(=O)C=C[C@]5(C)[C@H]4[C@@H](O)C[C@]3(C)[C@]2(C(=O)CO)O1` (stereo partly specified) [BUDESONIDE], the inhibition entry in data set [12] is “Dose-dependent effect”. The compound further gave an ED50 in data set [12] (inhaled or nasal) of 0.04 µmol/kg.
